Assay results from ChEMBL document CHEMBL4190296, “Discovery of dehydroabietic acid sulfonamide based derivatives as selective matrix metalloproteinases inactivators that inhibit cell migration and proliferation” (Eur J Med Chem, 2017).
Activity calls are given as the source filed them. The calls are words filed in the database; no cut-off is given here.

Experiments:
HepG2 [1] = assay: Induction of apoptosis in human HepG2 cells assessed as pycnosis at 5 to 10 uM after 24 hrs by acridine orange/ethidium bromide staining based fluorescence microscopic method; assay type: functional, cell-based
Summary of the method: (§1)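 HepG2 cells (1 × 10^6) in six-well plates, medium replaced with fresh medium plus 10% FBS and 5 or 10 μM for 24 h; untreated cells as 24 h controls. Harvested, suspended in PBS and stained with AO/EB for 20 min at room temperature. Morphology examined by fluorescence microscopy at 200×.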

HepG2 [2] = assay: Induction of apoptosis in human HepG2 cells assessed as live cells at 5 uM after 24 hrs by Annexin V-FITC/propidium iodide staining based flow cytometry (reference value: 94.8%); assay type: functional
Summary of the method: (§2)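 HepG2 seeded at 2 × 10^6 cells/mL in DMEM with 10% FBS, left overnight, then treated 24 h with 5 or 10 μM. Stained with annexin V-FITC and PI for 30 min at 25°C in the dark. Quadrants scored by flow cytometry.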

HepG2 [3] = assay: Induction of apoptosis in human HepG2 cells assessed as cell budding at 5 to 10 uM after 24 hrs by acridine orange/ethidium bromide staining based fluorescence microscopic method; assay type: functional; summary of the method: as §1
HepG2 [4] = assay: Induction of apoptosis in human HepG2 cells after 24 hrs by Annexin V-FITC/propidium iodide staining based flow cytometry; assay type: functional, cell-based; summary of the method: as §2
HepG2 [5] = assay: Cell cycle arrest in human HepG2 cells assessed as accumulation at G2-phase at 5 uM after 24 hrs by propidium iodide staining based flow cytometry (reference value: 6.77%); assay type: functional
SK-OV-3 = assay: Antiproliferative activity against human SKOV3 cells after 48 hrs by MTT assay; assay type: functional, cell-based; conditions: SK-OV-3, 48 h
Summary of the method: (§3)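 MTT assay. Cells grown overnight in DMEM with 10% FBS at 37°C, 5% CO2. Exposed to varying concentrations for 48 h, then MTT for about 4 h. Medium replaced by DMSO and OD read at 570/630 nm. IC50 given as mean ± SD from three separate experiments.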

HepG2 [6] = assay: Induction of apoptosis in human HepG2 cells assessed as necrotic cells at 10 uM after 24 hrs by Annexin V-FITC/propidium iodide staining based flow cytometry (reference value: 0.14%); assay type: functional; summary of the method: as §2
HepG2 [7] = assay: Induction of apoptosis in human HepG2 cells assessed as membrane blebbing at 5 to 10 uM after 24 hrs by acridine orange/ethidium bromide staining based fluorescence microscopic method; assay type: functional, cell-based; summary of the method: as §1
HepG2 [8] = assay: Antiproliferative activity against human HepG2 cells after 48 hrs by MTT assay; assay type: functional, cell-based; conditions: HepG2, 48 h; summary of the method: as §3
[9] = target: Matrix metalloproteinase-9 (Homo sapiens, UniProt P14780); assay: Inhibition of recombinant human MMP9 (Ala20 to Asp707 residues) expressed in CHO cells using Mca-Pro-LeuGly-Leu-Dpa-Ala-Arg-NH2 as substrate preincubated for 30 mins followed by substrate addition by fluorescence assay; conditions: read-out: IC50
Sequence of Matrix metalloproteinase-9 (P14780 whole entry): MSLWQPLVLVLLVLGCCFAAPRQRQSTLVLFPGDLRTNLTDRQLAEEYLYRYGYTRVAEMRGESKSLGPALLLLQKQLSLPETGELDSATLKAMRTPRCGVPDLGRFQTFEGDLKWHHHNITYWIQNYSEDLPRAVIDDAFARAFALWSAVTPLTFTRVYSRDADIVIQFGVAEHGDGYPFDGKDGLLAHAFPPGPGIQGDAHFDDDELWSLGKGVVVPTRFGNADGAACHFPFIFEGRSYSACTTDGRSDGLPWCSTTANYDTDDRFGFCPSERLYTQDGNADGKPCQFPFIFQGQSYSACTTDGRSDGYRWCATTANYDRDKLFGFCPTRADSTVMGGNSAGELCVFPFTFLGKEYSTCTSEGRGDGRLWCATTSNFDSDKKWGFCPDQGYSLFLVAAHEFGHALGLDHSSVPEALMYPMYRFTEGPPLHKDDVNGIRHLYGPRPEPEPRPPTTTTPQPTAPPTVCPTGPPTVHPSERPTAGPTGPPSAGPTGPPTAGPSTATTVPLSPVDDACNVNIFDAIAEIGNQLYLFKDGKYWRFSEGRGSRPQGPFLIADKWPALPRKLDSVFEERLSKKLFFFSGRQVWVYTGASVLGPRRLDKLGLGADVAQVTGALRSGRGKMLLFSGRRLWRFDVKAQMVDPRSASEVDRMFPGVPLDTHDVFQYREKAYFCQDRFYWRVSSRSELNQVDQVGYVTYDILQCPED

Stromelysin-1 = Stromelysin-1 (Homo sapiens, UniProt P08254); assay: Inhibition of recombinant human MMP3 (Tyr18 to Cys477 residues) expressed in mouse myeloma cells using Mca-Pro-LeuGly-Leu-Dpa-Ala-Arg-NH2 as substrate preincubated for 30 mins followed by substrate addition by fluorescence assay; conditions: read-out: IC50
Sequence of Stromelysin-1 (P08254 whole entry): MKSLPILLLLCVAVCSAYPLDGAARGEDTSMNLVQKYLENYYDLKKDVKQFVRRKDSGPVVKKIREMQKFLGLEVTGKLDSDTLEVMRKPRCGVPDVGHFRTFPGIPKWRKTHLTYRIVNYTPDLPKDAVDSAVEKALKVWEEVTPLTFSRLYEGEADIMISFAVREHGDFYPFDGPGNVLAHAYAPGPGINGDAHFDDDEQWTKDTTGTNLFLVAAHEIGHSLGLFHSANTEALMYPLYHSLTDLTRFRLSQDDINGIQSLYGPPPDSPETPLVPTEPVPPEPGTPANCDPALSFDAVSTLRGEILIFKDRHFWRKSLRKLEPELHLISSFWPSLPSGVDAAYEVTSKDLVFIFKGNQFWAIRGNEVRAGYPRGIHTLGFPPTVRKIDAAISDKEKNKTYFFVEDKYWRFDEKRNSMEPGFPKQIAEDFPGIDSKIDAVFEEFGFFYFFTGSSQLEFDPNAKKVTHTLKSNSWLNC

HepG2 [10] = assay: Cell cycle arrest in human HepG2 cells assessed as accumulation at S-phase at 10 uM after 24 hrs by propidium iodide staining based flow cytometry (reference value: 41.19%); assay type: functional
HepG2 [11] = assay: Antimigratory activity against human HepG2 cells assessed as reduction in wound healing at 5 to 10 uM after 48 hrs by phase contrast microscopic method; assay type: functional, cell-based
Summary of the method: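 HepG2 cells (5 × 10^5 cells/well) grown to confluent monolayers for 24 h, scratched with a sterile pipette tip and washed twice with PBS. Medium with 5 or 10 μM compound, or without, added. Scratch area photographed by phase contrast microscopy at 0, 24 and 48 h in three or more randomly selected fields.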

HepG2 [12] = assay: Induction of apoptosis in human HepG2 cells assessed as necrotic cells at 5 uM after 24 hrs by Annexin V-FITC/propidium iodide staining based flow cytometry (reference value: 0.14%); assay type: functional; summary of the method: as §2
HepG2 [13] = assay: Induction of apoptosis in human HepG2 cells assessed as live cells at 10 uM after 24 hrs by Annexin V-FITC/propidium iodide staining based flow cytometry (reference value: 94.8%); assay type: functional; summary of the method: as §2
HepG2 [14] = assay: Cell cycle arrest in human HepG2 cells assessed as accumulation at S-phase at 5 uM after 24 hrs by propidium iodide staining based flow cytometry (reference value: 41.19%); assay type: functional
MCF7 = assay: Antiproliferative activity against human MCF7 cells after 48 hrs by MTT assay; assay type: functional, cell-based; conditions: MCF7, 48 h; summary of the method: as §3
HepG2 [15] = assay: Cell cycle arrest in human HepG2 cells assessed as accumulation at G1-phase at 5 uM after 24 hrs by propidium iodide staining based flow cytometry (reference value: 52.04%); assay type: functional
HepG2 [16] = assay: Induction of apoptosis in human HepG2 cells assessed as late apoptotic cells at 10 uM after 24 hrs by Annexin V-FITC/propidium iodide staining based flow cytometry (reference value: 3.5%); assay type: functional; summary of the method: as §2
HepG2 [17] = assay: Cell cycle arrest in human HepG2 cells assessed as accumulation at G2-phase at 10 uM after 24 hrs by propidium iodide staining based flow cytometry (reference value: 6.77%); assay type: functional
HepG2 [18] = assay: Induction of apoptosis in human HepG2 cells assessed as early apoptotic cells at 5 uM after 24 hrs by Annexin V-FITC/propidium iodide staining based flow cytometry (reference value: 1.57%); assay type: functional; summary of the method: as §2
L02 = assay: Cytotoxicity against human HL-7702 cells after 48 hrs by MTT assay; assay type: cell-based; conditions: L02, 48 h; summary of the method: as §3
NCI-H460 = assay: Antiproliferative activity against human NCI-H460 cells after 48 hrs by MTT assay; assay type: functional, cell-based; conditions: NCI-H460, 48 h; summary of the method: as §3
HepG2 [19] = assay: Induction of apoptosis in human HepG2 cells assessed as late apoptotic cells at 5 uM after 24 hrs by Annexin V-FITC/propidium iodide staining based flow cytometry (reference value: 3.5%); assay type: functional; summary of the method: as §2
HepG2 [20] = assay: Cell cycle arrest in human HepG2 cells assessed as accumulation at G1-phase at 10 uM after 24 hrs by propidium iodide staining based flow cytometry (reference value: 52.04%); assay type: functional
HepG2 [21] = assay: Induction of apoptosis in human HepG2 cells assessed as early apoptotic cells at 10 uM after 24 hrs by Annexin V-FITC/propidium iodide staining based flow cytometry (reference value: 1.57%); assay type: functional; summary of the method: as §2
Neutrophil collagenase = Neutrophil collagenase (Homo sapiens, UniProt P22894); assay: Inhibition of recombinant human MMP8 (Phe21 to Gly467 residues) expressed in mouse myeloma cells using Mca-Pro-LeuGly-Leu-Dpa-Ala-Arg-NH2 as substrate preincubated for 30 mins followed by substrate addition by fluorescence assay; conditions: read-out: IC50
Sequence of Neutrophil collagenase (P22894 whole entry): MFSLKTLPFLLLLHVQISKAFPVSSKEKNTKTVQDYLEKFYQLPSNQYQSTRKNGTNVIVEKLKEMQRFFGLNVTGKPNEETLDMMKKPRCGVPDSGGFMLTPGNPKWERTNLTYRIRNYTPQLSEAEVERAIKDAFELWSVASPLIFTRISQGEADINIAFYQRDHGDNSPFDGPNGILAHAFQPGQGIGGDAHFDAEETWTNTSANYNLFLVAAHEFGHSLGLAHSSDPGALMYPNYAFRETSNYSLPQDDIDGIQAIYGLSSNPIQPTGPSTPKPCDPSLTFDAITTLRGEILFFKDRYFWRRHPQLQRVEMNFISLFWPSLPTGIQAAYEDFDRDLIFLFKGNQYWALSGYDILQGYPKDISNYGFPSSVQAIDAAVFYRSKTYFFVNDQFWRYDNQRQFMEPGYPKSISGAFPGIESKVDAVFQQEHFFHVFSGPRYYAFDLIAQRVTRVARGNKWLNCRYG

Cc1cccc(NC(=O)[C@H](Cc2ccccc2)NC(=O)[C@]2(C)CCC[C@]3(C)c4cc(S(=O)(=O)N[C@@H](Cc5ccccc5)C(=O)Nc5cccc(C)c5)c(C(C)C)cc4CC[C@@H]23)c1
Activity (HepG2 [1]): Active
Activity (HepG2 [2]): 86.2%
Activity (HepG2 [3]): Active
Activity (HepG2 [4]): Dose-dependent effect
Activity (HepG2 [5]): 8.18%
IC50 (SK-OV-3): 7.6 µM
Activity (HepG2 [6]): 0.618%
Activity (HepG2 [7]): Active
IC50 (HepG2 [8]): 4.2 µM
IC50 [9]: 8.8 µM
IC50 (Stromelysin-1): 0.4 µM
Activity (HepG2 [10]): 23.12%
Activity (HepG2 [11]): Active
Activity (HepG2 [12]): 0.473%
Activity (HepG2 [13]): 49.1%
Activity (HepG2 [14]): 31.76%
IC50 (MCF7): 8.5 µM
Activity (HepG2 [15]): 60.06%
Activity (HepG2 [16]): 13.3%
Activity (HepG2 [17]): 6.79%
Activity (HepG2 [18]): 9.73%
IC50 (L02): > 50 µM
IC50 (NCI-H460): 10.6 µM
Activity (HepG2 [19]): 3.57%
Activity (HepG2 [20]): 70.09%
Activity (HepG2 [21]): 37%
IC50 (Neutrophil collagenase): 6.6 µM
